Our source for the inhibition and IC50 values is ChEMBL document CHEMBL1144893, “Discovery of a potent and selective protein kinase CK2 inhibitor by high-throughput docking” (J Med Chem, 2003).

Molecules are shown by their SMILES.

Test [1] concerns the target Receptor tyrosine-protein kinase erbB-2 (Homo sapiens) (UniProt P04626). Briefly: Inhibition of protein kinase HER-2 at 10 uM. In a few lines:
(§1)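 Filter-binding assay with recombinant GST-fused kinase domains expressed in baculovirus and purified over glutathione sepharose. [33P]-ATP was the phosphate donor and polyGluTyr (4:1) the acceptor. ATP was near Km: KDR, Flt-1, FGFR-1, Tek 8.0 μM; PDGFR-β, c-Kit, c-Met 1.0 μM; c-abl 5 μM; Her-1, Her-2 2.0 μM; c-Src 20 μM; IGF-1R 30 μM.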

For test [2], the target named is Insulin receptor (Homo sapiens) (UniProt P06213). Briefly: Inhibition of Insulin receptor at 10 uM.
In test [3] the target is Proto-oncogene tyrosine-protein kinase Src (Homo sapiens) (UniProt P12931). Briefly: Inhibition of Protein kinase Src at 10 uM. In a few lines:
as §1

Test [4] deals with Vascular endothelial growth factor receptor 3 (Homo sapiens) (UniProt P35916). The settings on record: 10 uM.
The target of test [5] is Epidermal growth factor receptor (Homo sapiens) (UniProt P00533). Briefly: Inhibition of protein kinase HER-1 at 10 uM. In a few lines:
as §1

Test [6] addresses Mast/stem cell growth factor receptor Kit (Homo sapiens) (UniProt P10721). Briefly: Inhibition of Protein kinase Kit at 10 uM. In short, it runs like this:
as §1

Test [7] has as its target Platelet-derived growth factor receptor beta (Homo sapiens) (UniProt P09619). Briefly: Inhibition of Platelet derived growth factor receptor beta at 10 uM. In a few lines:
as §1

Test [8] deals with 3-phosphoinositide-dependent protein kinase 1 (Homo sapiens) (UniProt O15530). Briefly: Inhibition of Phosphatidylinositol-trisphosphate-dependent kinase 1 at 10 uM.
Sequence of 3-phosphoinositide-dependent protein kinase 1 (Homo sapiens) (O15530 whole entry): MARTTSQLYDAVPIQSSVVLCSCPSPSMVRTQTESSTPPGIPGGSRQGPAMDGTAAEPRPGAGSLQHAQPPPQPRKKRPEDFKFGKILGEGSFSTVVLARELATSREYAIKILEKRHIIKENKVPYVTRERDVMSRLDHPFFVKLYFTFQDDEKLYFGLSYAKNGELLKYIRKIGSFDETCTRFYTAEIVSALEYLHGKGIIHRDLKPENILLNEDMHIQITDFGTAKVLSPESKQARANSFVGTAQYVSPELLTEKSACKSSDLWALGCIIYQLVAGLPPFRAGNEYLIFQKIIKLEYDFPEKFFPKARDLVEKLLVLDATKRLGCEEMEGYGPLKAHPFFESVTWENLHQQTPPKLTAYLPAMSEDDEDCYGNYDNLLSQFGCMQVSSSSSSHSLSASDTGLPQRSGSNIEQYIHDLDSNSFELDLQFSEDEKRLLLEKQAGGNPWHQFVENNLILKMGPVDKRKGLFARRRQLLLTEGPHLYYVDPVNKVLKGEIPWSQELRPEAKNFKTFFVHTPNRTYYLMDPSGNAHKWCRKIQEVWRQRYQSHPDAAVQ
Test [9] concerns the target T1, Casein kinase II (Homo sapiens) (UniProt P67870+P68400+P19784).
The target of test [10] is Angiopoietin-1 receptor (Homo sapiens) (UniProt Q02763). Briefly: Inhibition of Protein kinase TEK at 10 uM. In short, it runs like this:
as §1

Test [11] addresses Cyclin-dependent kinase 1 (Homo sapiens) (UniProt P06493). Briefly: Inhibition of Cyclin dependent kinase 1 at 10 uM. In short, it runs like this: (§2)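 Run under conditions optimized for each kinase, with ATP near the enzyme's Km: CDK1 7.5 μM, PKA 50 μM.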
In test [12] the target is T1, Casein kinase II (Homo sapiens). Briefly: Inhibition of Casein kinase 2 at 10 uM. In kind it is protein-complex assay.
Test [13] addresses RAF proto-oncogene serine/threonine-protein kinase (Homo sapiens) (UniProt P04049). The settings on record: 10 uM.
Test [14] addresses Insulin-like growth factor 1 receptor (Homo sapiens) (UniProt P08069). Briefly: Inhibition of Type 1 insulin like growth factor receptor at 10 uM. In a few lines:
as §1

Test [15] has as its target Vascular endothelial growth factor receptor 1 (Homo sapiens) (UniProt P17948). Briefly: Inhibition of Protein kinase Flt-1 at 10 uM. In short, it runs like this: as §1
Test [16] concerns the target Tyrosine-protein kinase ABL1 (Homo sapiens) (UniProt P00519). Briefly: Inhibition of c-Abl tyrosine kinase at 10 uM. In a few lines: as §1
Test [17] concerns the target Fibroblast growth factor receptor 1 (Homo sapiens) (UniProt P11362). Briefly: Inhibition of Protein kinase fibroblast growth factor receptor 1 at 10 uM. In short, it runs like this: as §1
Test [18] deals with Vascular endothelial growth factor receptor 2 (Homo sapiens) (UniProt P35968). Briefly: Inhibition of Kinase insert domain receptor (VEGFR2) at 10 uM. In short, it runs like this:
as §1

Test [19] deals with Receptor-type tyrosine-protein kinase FLT3 (Homo sapiens) (UniProt P36888). Briefly: Inhibition of Protein kinase Flt-3 at 10 uM.
Test [20] concerns the target Serine/threonine-protein kinase AKT (Homo sapiens) (UniProt P31751+Q9Y243+P31749). Briefly: Inhibition of Protein kinase B at 10 uM. In kind it is protein assay.
Test [21] addresses Hepatocyte growth factor receptor (Homo sapiens) (UniProt P08581). Briefly: Inhibition of Protein kinase Met at 10 uM. In a few lines: as §1
For test [22], the target named is cAMP-dependent protein kinase (PKA) (Homo sapiens) (UniProt P22694+P17612+P22612). Briefly: Inhibition of Protein kinase A at 10 uM. In kind it is protein assay. In short, it runs like this:
as §2

Sequence of Tyrosine-protein kinase ABL1 (Homo sapiens) (P00519 whole entry): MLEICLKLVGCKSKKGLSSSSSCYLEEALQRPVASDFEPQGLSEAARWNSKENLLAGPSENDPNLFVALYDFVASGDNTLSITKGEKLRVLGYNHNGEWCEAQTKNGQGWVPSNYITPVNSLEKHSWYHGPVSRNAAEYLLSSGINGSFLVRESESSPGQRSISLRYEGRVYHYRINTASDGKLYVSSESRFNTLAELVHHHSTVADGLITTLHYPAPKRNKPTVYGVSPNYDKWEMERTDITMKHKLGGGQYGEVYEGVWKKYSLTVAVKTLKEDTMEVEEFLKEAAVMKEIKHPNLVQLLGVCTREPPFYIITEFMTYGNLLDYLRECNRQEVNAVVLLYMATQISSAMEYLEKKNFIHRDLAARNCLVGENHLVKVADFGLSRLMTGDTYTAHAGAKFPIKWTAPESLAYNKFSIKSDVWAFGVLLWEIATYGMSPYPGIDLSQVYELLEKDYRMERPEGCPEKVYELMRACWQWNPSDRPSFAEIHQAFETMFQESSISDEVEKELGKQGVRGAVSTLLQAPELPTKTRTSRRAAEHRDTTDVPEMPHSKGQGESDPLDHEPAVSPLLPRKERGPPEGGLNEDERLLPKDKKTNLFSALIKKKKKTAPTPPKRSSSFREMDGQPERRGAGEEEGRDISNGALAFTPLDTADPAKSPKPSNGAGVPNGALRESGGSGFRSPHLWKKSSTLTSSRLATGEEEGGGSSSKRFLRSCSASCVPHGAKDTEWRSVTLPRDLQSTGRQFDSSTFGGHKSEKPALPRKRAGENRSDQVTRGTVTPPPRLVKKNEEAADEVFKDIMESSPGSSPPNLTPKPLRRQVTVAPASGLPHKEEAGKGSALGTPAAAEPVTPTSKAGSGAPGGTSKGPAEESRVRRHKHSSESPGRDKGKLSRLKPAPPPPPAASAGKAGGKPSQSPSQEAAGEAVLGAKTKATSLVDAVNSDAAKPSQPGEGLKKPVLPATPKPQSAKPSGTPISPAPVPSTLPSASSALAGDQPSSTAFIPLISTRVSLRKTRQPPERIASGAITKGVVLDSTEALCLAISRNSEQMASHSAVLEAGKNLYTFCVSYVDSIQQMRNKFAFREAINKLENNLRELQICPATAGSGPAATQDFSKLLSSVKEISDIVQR
Sequence of Vascular endothelial growth factor receptor 2 (Homo sapiens) (P35968 whole entry, the tested form may be a part): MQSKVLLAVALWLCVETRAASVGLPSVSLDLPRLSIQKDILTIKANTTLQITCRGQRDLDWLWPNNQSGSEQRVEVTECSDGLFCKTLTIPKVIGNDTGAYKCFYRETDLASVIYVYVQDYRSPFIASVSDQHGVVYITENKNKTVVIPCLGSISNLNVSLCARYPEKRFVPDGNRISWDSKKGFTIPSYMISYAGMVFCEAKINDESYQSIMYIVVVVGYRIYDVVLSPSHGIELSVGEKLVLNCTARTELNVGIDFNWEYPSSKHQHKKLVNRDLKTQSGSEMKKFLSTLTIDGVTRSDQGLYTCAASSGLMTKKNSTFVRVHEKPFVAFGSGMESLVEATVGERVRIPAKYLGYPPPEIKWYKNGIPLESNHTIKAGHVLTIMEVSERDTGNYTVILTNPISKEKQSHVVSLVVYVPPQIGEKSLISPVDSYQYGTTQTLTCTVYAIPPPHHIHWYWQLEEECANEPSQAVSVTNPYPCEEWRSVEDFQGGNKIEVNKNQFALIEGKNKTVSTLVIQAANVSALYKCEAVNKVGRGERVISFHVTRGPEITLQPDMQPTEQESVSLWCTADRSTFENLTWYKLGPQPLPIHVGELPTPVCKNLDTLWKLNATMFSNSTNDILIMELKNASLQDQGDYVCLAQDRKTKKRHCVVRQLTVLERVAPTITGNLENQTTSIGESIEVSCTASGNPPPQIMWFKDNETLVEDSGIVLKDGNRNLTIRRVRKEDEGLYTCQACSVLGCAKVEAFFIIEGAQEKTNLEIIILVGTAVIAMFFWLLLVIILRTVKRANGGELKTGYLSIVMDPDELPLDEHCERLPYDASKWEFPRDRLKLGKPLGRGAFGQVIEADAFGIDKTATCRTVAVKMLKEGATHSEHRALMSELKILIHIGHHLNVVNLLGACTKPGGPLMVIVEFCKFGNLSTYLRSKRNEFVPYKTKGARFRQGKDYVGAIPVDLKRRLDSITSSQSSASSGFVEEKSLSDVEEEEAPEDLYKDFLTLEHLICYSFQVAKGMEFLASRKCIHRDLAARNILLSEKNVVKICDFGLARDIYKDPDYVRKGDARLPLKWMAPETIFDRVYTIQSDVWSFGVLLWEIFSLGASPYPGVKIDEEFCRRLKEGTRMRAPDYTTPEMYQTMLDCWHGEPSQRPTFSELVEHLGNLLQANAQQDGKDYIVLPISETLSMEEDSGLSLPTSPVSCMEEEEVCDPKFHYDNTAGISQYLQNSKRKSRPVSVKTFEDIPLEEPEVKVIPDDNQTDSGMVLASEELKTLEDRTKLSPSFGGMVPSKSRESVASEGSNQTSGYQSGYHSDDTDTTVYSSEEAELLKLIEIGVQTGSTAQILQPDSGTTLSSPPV
Sequence of Serine/threonine-protein kinase AKT (Homo sapiens) (P31749 whole entry, looked up): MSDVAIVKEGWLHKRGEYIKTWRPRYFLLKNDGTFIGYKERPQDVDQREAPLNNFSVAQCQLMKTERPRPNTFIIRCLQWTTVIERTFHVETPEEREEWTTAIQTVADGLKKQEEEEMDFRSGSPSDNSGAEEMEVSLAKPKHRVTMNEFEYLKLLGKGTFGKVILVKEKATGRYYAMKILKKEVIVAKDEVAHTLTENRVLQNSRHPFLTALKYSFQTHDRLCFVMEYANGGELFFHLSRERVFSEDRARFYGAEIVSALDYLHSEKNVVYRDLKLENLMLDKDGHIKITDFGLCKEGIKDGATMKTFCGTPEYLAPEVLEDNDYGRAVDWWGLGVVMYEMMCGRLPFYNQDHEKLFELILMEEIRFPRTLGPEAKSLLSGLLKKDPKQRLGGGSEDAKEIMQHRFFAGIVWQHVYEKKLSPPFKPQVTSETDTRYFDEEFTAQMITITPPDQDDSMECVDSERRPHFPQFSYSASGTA
Sequence of Serine/threonine-protein kinase AKT (Homo sapiens) (P31751 whole entry, looked up): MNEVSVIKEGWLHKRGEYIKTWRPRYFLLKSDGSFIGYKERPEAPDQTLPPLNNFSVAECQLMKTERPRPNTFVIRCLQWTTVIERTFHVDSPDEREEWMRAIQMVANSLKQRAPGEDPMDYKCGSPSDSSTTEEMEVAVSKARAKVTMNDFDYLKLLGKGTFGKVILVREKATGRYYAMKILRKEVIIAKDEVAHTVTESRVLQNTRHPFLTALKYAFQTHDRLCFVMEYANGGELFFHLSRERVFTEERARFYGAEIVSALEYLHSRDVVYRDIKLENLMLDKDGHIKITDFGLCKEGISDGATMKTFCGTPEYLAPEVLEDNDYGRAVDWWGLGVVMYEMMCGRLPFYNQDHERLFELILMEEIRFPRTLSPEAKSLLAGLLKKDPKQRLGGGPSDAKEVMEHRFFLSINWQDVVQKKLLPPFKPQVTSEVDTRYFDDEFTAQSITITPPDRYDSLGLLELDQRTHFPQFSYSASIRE
Sequence of Serine/threonine-protein kinase AKT (Homo sapiens) (Q9Y243 whole entry, looked up): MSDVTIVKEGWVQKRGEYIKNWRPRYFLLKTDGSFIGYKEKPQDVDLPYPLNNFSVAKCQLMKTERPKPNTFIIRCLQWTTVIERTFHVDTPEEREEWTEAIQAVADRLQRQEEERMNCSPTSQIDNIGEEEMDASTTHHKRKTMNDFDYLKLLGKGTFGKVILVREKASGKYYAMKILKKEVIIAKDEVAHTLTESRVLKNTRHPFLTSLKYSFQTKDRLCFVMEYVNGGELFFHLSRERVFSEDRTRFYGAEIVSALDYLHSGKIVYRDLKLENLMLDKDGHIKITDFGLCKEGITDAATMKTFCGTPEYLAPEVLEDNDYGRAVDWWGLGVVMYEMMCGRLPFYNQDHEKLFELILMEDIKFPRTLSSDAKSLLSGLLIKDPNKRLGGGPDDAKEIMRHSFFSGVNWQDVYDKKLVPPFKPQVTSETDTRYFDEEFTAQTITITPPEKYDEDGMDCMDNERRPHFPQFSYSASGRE
Sequence of Cyclin-dependent kinase 1 (Homo sapiens) (P06493 whole entry, looked up): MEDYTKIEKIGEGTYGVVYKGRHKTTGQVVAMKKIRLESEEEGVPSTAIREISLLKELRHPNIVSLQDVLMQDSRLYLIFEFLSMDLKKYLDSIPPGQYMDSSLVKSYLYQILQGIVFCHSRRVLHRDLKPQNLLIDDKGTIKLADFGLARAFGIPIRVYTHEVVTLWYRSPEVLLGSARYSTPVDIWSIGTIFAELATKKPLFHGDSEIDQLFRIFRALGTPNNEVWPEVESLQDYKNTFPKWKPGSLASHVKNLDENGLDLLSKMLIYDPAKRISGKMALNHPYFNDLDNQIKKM

The inhibition is the share of the control response that was lost under treatment. Low readings indicate little suppression, high ones strong suppression. The term IC50 denotes the point on the concentration scale where inhibition reaches its midpoint. For the compound `O=C(O)Cc1c2ccccc2n2c1[nH]c(=O)c1ccccc12`, the inhibition in test [1] came out at 29%; in test [2] it was 23%; in test [3], 0%; in [4] it was 30%; in test [5] it was 12%; in test [6] it was 31%. Moreover, the inhibition was 11% in test [7]; 9% in test [8]; 36% in test [10]; 51% in test [11]; 97% in test [12]; 30% in test [13]. Moreover, the inhibition in [14] was determined as 44%; in [15] it was 21%; in test [16], 25%; in test [17] it was 32%; in test [18] it was 54%; in test [19], 41%. Further, the inhibition was 30% in test [20], 40% in [21] and 51% in test [22]. Moreover, 80 nM corresponded to half-maximal inhibition in [9] (IC50).
Regarding `OCCc1c2ccccc2n2c1nc(O)c1ccccc12`, in [12], the inhibition was 48%.
Same read-out and setting: the figure for `Cc1c2ccccc2n2c1nc(O)c1ccccc12` is 12%.
